From publication PMC7325368 (Journal of Clinical Oncology, 2020)
Values joined by “and” are separate entries in the source; they are usually repeats but may differ in a detail not shown here. Identical values can stand only once. Like-named read-outs stand apart in the source and are kept apart here.

Tests used:
B-RAF–mutated melanoma = settings: patients with B-RAF–mutated melanoma ref 12, 33; cited from earlier work
[1] = system: B-RAF– or K-RAS/N-RAS–mutated solid tumors; type: in vivo, human
How it was run: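 Oral test compound once daily: escalation cohorts at 5–60 mg; expansion at 30 mg/d in 21-day cycles in patients with B-RAF or K-RAS/N-RAS mutations. Treatment continued until unacceptable toxicity or withdrawal, with treatment beyond progression allowed if clinically beneficial. Response and stable disease scored per RECIST v1.1, investigator-assessed in expansion. Time-to-event end points summarized by Kaplan-Meier estimators.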

[2] = system: tumor FDG uptake in patients with solid tumors; test: FDG-PET-CT scans; type: in vivo, human
How it was run: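 Exploratory FDG uptake measured by FDG-PET-CT at screening and again on cycle 2, day 1 (± 3 days) in patients receiving the oral test compound once daily in 21-day cycles. Each patient's on-treatment uptake category was compared with the baseline scan.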

[3] = Plasma pharmacokinetics in patients; type: in vivo; settings: human
How it was run: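 Oral test compound given as a single dose on cycle 1, day 1, then a 2-day treatment-free period for single-dose PK sampling, then once daily on days 4–24 and continuously in 21-day cycles. Doses were 10–60 mg. Plasma was sampled at prespecified time points on cycle 1, day 1 and cycle 2, day 1. Accumulation ratios for Cmax, AUC0-9 and AUC0-24 were taken as cycle 2/cycle 1.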

[4] = system: patients with advanced/metastatic solid tumors; test: Safety and tolerability; type: in vivo, human
[5] = system: EGFR, DDR1, DDR2, EPHA3, FLT3, VEGFR2, ABL1, RET, EPHGA7, EPHB2, MNK2, and ZAK; settings: EPHGA7, EPHB2, MNK2, ZAK ref 15; cited from earlier work
VEGFR2 = settings: inhibition of VEGFR2 ref 15; cited from earlier work
[6] = system: B-RAF–mutated solid tumors; test: Antitumor activity; type: in vivo, human
[7] = system: K-RAS/N-RAS–mutated solid tumors; test: Antitumor activity; type: in vivo, human
[8] = cycle 2, day 1, 34 patients (7 missing postbaseline results)
[9] = cycle 2, day 1 vs baseline, 1 patient
[10] = Dose Expansion (n = 96), 30 mg/d
[11] = B-RAF^mut patients (n = 53), both phases
[12] = K-RAS^mut/N-RAS^mut patients (n = 66), both phases

CC(C)(C)c1nc(-c2cccc(NS(=O)(=O)c3c(F)cccc3F)c2F)c(-c2ccnc(N)n2)s1 [dabrafenib]
DCR (B-RAF–mutated melanoma): 91%
ORR (B-RAF–mutated melanoma): 50%

O=C1CCc2c(Oc3ccc4c(c3)[C@@H]3[C@H](O4)[C@H]3c3nc4ccc(C(F)(F)F)cc4[nH]3)ccnc2N1 [lifirafenib]
Patients with confirmed clinical responses ([1]; dose escalation, n = 3, all had FDG-PET-CT responses): 8.6%
Median DoR ([1]; dose escalation, 95% CI, 6.8 to 31.7 months): 31.7 months
Median DoR ([1]; dose expansion, 95% CI, 1.9 months to not reached): 11.1 months
Median duration of SD ([1]; dose expansion, 95% CI, 3.5 to 4.9 months): 4.1 months
Patients with high FDG uptake [2, 8]: 15 patients
Patients with low FDG uptake [2, 8]: 1 patient
Patients with moderate FDG uptake [2, 8]: 10 patients
Patients with no FDG uptake [2, 8]: 1 patient
Patients who changed from high to low FDG uptake [2, 9]: 2.9%
Patients who changed from low to no FDG uptake [2, 9]: 2.9%
Patients who changed from high to moderate FDG uptake ([2]; cycle 2, day 1 vs baseline, 7 patients): 20.6%
Patients with partial metabolic reduction per EORTC criteria ([2]; dose escalation): 11 patients
Patients with complete metabolic reduction ([2]; dose escalation, B-RAF mutation, 40 mg/d): 1 patient
Patients with partial/complete metabolic reductions by FDG-PET-CT scan ([2]; dose escalation, of 34 patients): 12 patients
Patients with partial/complete metabolic reduction who received ≥ 30 mg/d ([2]; of 12 patients with metabolic reductions): 11 patients
half-life ([3]; oral): 15 to 59 h
Tmax ([3]; po): 3 h
Patients with dose interruptions/reductions as a result of drug toxicity ([4]; 40 mg/d, typically between days 13 and 28 of cycle 1): 70%
TEAE Abdominal pain, upper, Any Grade ([4]; Dose Escalation (n = 35)): 4 (11.4) No. (%)
TEAE Abdominal pain, upper, Grade ≥ 3 ([4]; Dose Escalation (n = 35)): 0 (0.0) No. (%)
TEAE Gastroesophageal reflux disease, Any Grade ([4]; Dose Escalation (n = 35)): 6 (17.1) No. (%)
TEAE Gastroesophageal reflux disease, Grade ≥ 3 ([4]; Dose Escalation (n = 35)): 0 (0.0) No. (%)
TEAE Musculoskeletal chest pain, Any Grade ([4]; Dose Escalation (n = 35)): 6 (17.1) No. (%)
TEAE Musculoskeletal chest pain, Grade ≥ 3 ([4]; Dose Escalation (n = 35)): 0 (0.0) No. (%)
TEAE Palmoplantar erythrodysesthesia syndrome, Any Grade ([4]; Dose Escalation (n = 35)): 11 (31.4) No. (%)
TEAE Palmoplantar erythrodysesthesia syndrome, Grade ≥ 3 ([4]; Dose Escalation (n = 35)): 2 (5.7) No. (%)
TEAE Upper respiratory tract infection, Any Grade ([4]; Dose Escalation (n = 35)): 6 (17.1) No. (%)
TEAE Upper respiratory tract infection, Grade ≥ 3 ([4]; Dose Escalation (n = 35)): 0 (0.0) No. (%)
TEAE Urinary tract infection, Any Grade ([4]; Dose Escalation (n = 35)): 4 (11.4) No. (%)
TEAE Urinary tract infection, Grade ≥ 3 ([4]; Dose Escalation (n = 35)): 0 (0.0) No. (%)
TEAE γ-Glutamyl transferase increase, Any Grade ([4]; Dose Escalation (n = 35)): 6 (17.1) No. (%)
TEAE γ-Glutamyl transferase increase, Grade ≥ 3 ([4]; Dose Escalation (n = 35)): 4 (11.4) No. (%)
TEAE Abdominal pain, upper, Any Grade [4, 10]: 8 (8.3) No. (%)
TEAE Abdominal pain, upper, Grade ≥ 3 [4, 10]: 2 (2.1) No. (%)
TEAE Gastroesophageal reflux disease, Any Grade [4, 10]: 4 (4.2) No. (%)
TEAE Gastroesophageal reflux disease, Grade ≥ 3 [4, 10]: 0 (0.0) No. (%)
TEAE Musculoskeletal chest pain, Any Grade [4, 10]: 7 (7.3) No. (%)
TEAE Musculoskeletal chest pain, Grade ≥ 3 [4, 10]: 0 (0.0) No. (%)
TEAE Palmoplantar erythrodysesthesia syndrome, Any Grade [4, 10]: 20 (20.8) No. (%)
TEAE Palmoplantar erythrodysesthesia syndrome, Grade ≥ 3 [4, 10]: 1 (1.0) No. (%)
TEAE Upper respiratory tract infection, Any Grade [4, 10]: 5 (5.2) No. (%)
TEAE Upper respiratory tract infection, Grade ≥ 3 [4, 10]: 0 (0.0) No. (%)
TEAE Urinary tract infection, Any Grade [4, 10]: 10 (10.4) No. (%)
TEAE Urinary tract infection, Grade ≥ 3 [4, 10]: 1 (1.0) No. (%)
TEAE γ-Glutamyl transferase increase, Any Grade [4, 10]: 4 (4.2) No. (%)
TEAE γ-Glutamyl transferase increase, Grade ≥ 3 [4, 10]: 4 (4.2) No. (%)
Time to occurrence of dose-limiting thrombocytopenia ([4]; after initial dosing, dose escalation): 2-3 weeks
Patients who experienced reversible DLTs ([4]; among patients eligible for DLT assessment (n = 31), dose escalation): 6 patients
DLT: grade 3 increased ALT ([4]; dose escalation): 1 n
DLT: grade 4 thrombocytopenia ([4]; dose escalation): 5 n
Grade ≥ 3 treatment-related TEAE fatigue ([4]; dose escalation): 11.4%
Grade ≥ 3 treatment-related TEAE hypertension ([4]; dose escalation): 11.4%
Grade ≥ 3 treatment-related TEAE thrombocytopenia ([4]; dose escalation): 14.3%
Patients with TEAEs that led to discontinuation ([4]; dose escalation (n = 35), five patients): 14.3%
Patients with grade ≥ 3 TEAEs (including DLTs) ([4]; dose escalation, 26 patients): 74.3%
Share of patients reporting grade ≥ 3 TEAEs ([4]; dose escalation, 40, 50, and 60 mg/d cohorts): 61.5%
Share of patients reporting grade ≥ 3 TEAEs ([4]; dose escalation, lower-dose cohorts): 38.5%
Dose-limiting thrombocytopenia that occurred at 40 and 60 mg/d ([4]; dose escalation, n = 2 each (eighty percent)): 4 of 5
Maximum tolerated dose (MTD) ([4]; dose escalation, once-daily oral dosing): 40 mg/day
Grade ≥ 3 treatment-related AE fatigue ([4]; dose expansion): 7.3%
Grade ≥ 3 treatment-related AE hypertension ([4]; dose expansion): 8.3%
Patients with TEAEs that led to discontinuation ([4]; dose expansion (n = 96), 19 patients): 19.8%
Patients with serious TEAEs ([4]; dose expansion (n = 96), 56 patients): 58.3%
Patients with grade ≥ 3 TEAEs ([4]; dose expansion (n = 96), 68 patients): 70.8%
Patients with AEs that led to a dose adjustment ([4]; dose expansion, fifty patients): 52%
Patients with TEAEs that led to death (considered unrelated to treatment) ([4]; dose expansion, four patients, 6 TEAEs): 4.2%
Cutaneous SCC or keratoacanthoma ([4]; during the entire study): not reported
DLTs that occurred at doses ≥ 40 mg/d ([4]; of 6 patients with DLTs, dose escalation): 5 patients
Time to platelet count recovery ([4]; platelet transfusion or prednisolone and withholding of lifirafenib): 6 to 20 days
IC50s relative to that for B-RAF^V600E [5]: ≤ 10 fold
IC50 (VEGFR2): 0.108 µM
Patients with duration of treatment > 1 year ([6]; B-RAF mutations): 10 n
DCR ([6]; B-RAF^V600–mutated thyroid cancer (3 patients)): 100%
ORR ([6]; B-RAF^V600–mutated thyroid cancer, one of 3 patients confirmed PR): 33.3%
Best overall response (confirmed): CR [6, 11]: 1 (1.9) No. (%)
Best overall response (confirmed): NE/missing [6, 11]: 9 (17.0) No. (%)
Best overall response (confirmed): PD [6, 11]: 8 (15.1) No. (%)
Best overall response (confirmed): SD [6, 11]: 27 (50.9%) No. (%) and 27 (50.9) No. (%)
Disease control rate (CR + PR + SD) [6, 11]: 36 (67.9) No. (%)
Objective response rate (CR + PR) [6, 11]: 9 (17.0) No. (%)
Patients with confirmed PR ([6]; B-RAF–mutated thyroid cancer/PTC): 2 n
Patients with confirmed PR ([6]; human, in vivo): 1 n
Patients with confirmed PR ([7]; K-RAS codon 12–mutated NSCLC, 30 mg/d): 1 n
Patients with duration of treatment > 1 year ([7]; K-RAS mutations): 5 n
Patients with confirmed responses ([7]; K-RAS mutations, entire study): 2 patients
Responses ([7]; K-RAS/N-RAS–mutated colorectal cancer (n = 20)): No responses
Best overall response (confirmed): CR [7, 12]: 0 No. (%)
Best overall response (confirmed): NE/missing [7, 12]: 15 (22.7) No. (%)
Best overall response (confirmed): PD [7, 12]: 16 (24.2) No. (%)
Best overall response (confirmed): PR [7, 12]: 2 (3.0) No. (%)
Best overall response (confirmed): SD [7, 12]: 33 (50.0) No. (%)
Disease control rate (CR + PR + SD) [7, 12]: 35 (53.0) No. (%)
Objective response rate (CR + PR) [7, 12]: 2 (3.0) No. (%)
Patients with SD ([7]; K-RAS– or N-RAS–mutated CRC): Twelve
Patients with SD ([7]; K-RAS–mutated NSCLC (codon 12 mutated and K-RAS G13D, n = 1 each)): 2 patients
Patients with SD ([7]; K-RAS–mutated endometrial cancer (codon 12 mutated, n = 4; codon 2 mutated, n = 1)): 5 patients
Patients with confirmed PR ([7]; K-RAS–mutated endometrial cancer, 20 mg/d): 1 n
ORR ([7]; patients with K-RAS mutations, entire study): 3.4%
Patients with SD ([7]; patients with K-RAS mutations, entire study, 32 patients): 54.2%

CCCS(=O)(=O)Nc1ccc(F)c(C(=O)c2c[nH]c3ncc(-c4ccc(Cl)cc4)cc23)c1F [vemurafenib]
ORR (B-RAF–mutated melanoma): 48%
